Results as given in ChEMBL document CHEMBL1144474, “Synthesis and anti-HIV-1 activity evaluation of 5-alkyl-2-alkylthio-6-(arylcarbonyl or alpha-cyanoarylmethyl)-3,4-dihydropyrimidin-4(3H)-ones as novel non-nucleoside HIV-1 reverse transcriptase inhibitors” (J Med Chem, 2007).

Tests used:
[1] = Cytotoxicity against MT4 cells after 4 days by MTT method; type: cell-based; conditions: human
Procedure, shortened: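 Uninfected MT-4 cells were run in parallel with the infected cultures across a range of compound concentrations (DMSO stocks, 50 mM or higher). After 4 days at 37 °C, viability was read by MTT. CC₅₀ is the concentration that cuts normal cell viability by 50%.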

[2] = tested on: Human immunodeficiency virus 1; assay: Antiviral activity against wild type HIV1 3B in MT4 cells after 4 days by MTT method; type: functional, organism-based; conditions: Human immunodeficiency virus 1, 3B, MT4, 96 h
Procedure, shortened: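 MT-4 cells at 1 × 10⁵ cells/mL infected with HIV-1 IIIB (titrated as CCID₅₀) at MOI 0.02, then plated right away into serial compound dilutions (DMSO stocks, 50 mM or higher). After 4 days at 37 °C, viable cells were counted by MTT. IC₅₀ is the concentration giving 50% protection from viral cytopathogenicity.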

[3] = Selectivity index, CC50 for MT4 cells/IC50 for HIV1 3B; type: functional
Procedure, shortened: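 Ratio of CC₅₀ in uninfected MT-4 cells to IC₅₀ against HIV-1 IIIB cytopathogenicity in MT-4 cells. Both values come from the 4-day, 37 °C MTT read-out, run in parallel.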

[4] = Selectivity index, CC50 for PBMC/IC50 for HIV1 3B; type: functional
[5] = tested on: Human immunodeficiency virus 1; assay: Antiviral activity against HIV1 3B in human PBMC assessed by measuring p24 antigen production after 7 days by ELISA; type: functional, organism-based; conditions: Human immunodeficiency virus 1, 3B, 168 h
Procedure, shortened: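 Donor PBMCs were isolated by density centrifugation, stimulated with PHA for 3 days and washed in PBS. Cells (2 × 10⁵/200 µL) were plated in serial compound dilutions and infected with HIV at 1000 CCID₅₀ per mL. On day 4, medium was partly replaced with fresh medium containing compound. p24 antigen in the supernatant was measured by ELISA on day 7.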

[6] = Cytotoxicity against mock-infecected human PBMC; type: cell-based; conditions: mock-infected PBMC

## C#CCSc1nc(C(=O)c2cccc3ccccc23)c(C)c(=O)[nH]1
[1]
  CC50 at 96 h: 124 µM
[2]
  IC50: > 124 µM
[3]
  Ratio CC50/IC50: <1

## CCSc1nc(C(=O)c2ccccc2)cc(=O)[nH]1
[1]
  CC50 at 96 h: 247 µM
[2]
  IC50: > 247 µM
[3]
  Ratio CC50/IC50: <1

## Cc1c(C(C#N)c2cccc3ccccc23)nc(SC2CCCC2)[nH]c1=O (stereo unspecified)
[1]
  CC50 at 96 h: 49.4 µM
[2]
  IC50: 0.8 µM
[3]
  Ratio CC50/IC50: 61

## Cc1c(C(C#N)c2ccccc2)nc(SCC(=O)c2ccccc2)[nH]c1=O (stereo unspecified)
[1]
  CC50 at 96 h: 53.8 µM
[2]
  IC50: 7.28 µM
[3]
  Ratio CC50/IC50: 7

## O=C(CSc1nc(C(=O)c2cccc3ccccc23)cc(=O)[nH]1)c1ccccc1
[1]
  CC50 at 96 h: > 304 µM
[2]
  IC50: > 304 µM

## CCSc1nc(C(C#N)c2cccc3ccccc23)c(CC)c(=O)[nH]1 (stereo unspecified)
[1]
  CC50 at 96 h: 122 µM
[2]
  IC50: 1.17 µM
[3]
  Ratio CC50/IC50: 103

## CCSc1nc(C(=O)c2cccc3ccccc23)cc(=O)[nH]1
[1]
  CC50 at 96 h: 242 µM
[2]
  IC50: 37.6 µM
[3]
  Ratio CC50/IC50: 6

## CCc1c(C(C#N)c2ccccc2)nc(SCc2ccc([N+](=O)[O-])cc2)[nH]c1=O (stereo unspecified)
[1]
  CC50 at 96 h: 34.2 µM
[2]
  IC50: 1.33 µM
[3]
  Ratio CC50/IC50: 26

## CCc1c(C(C#N)c2c(Cl)cccc2Cl)nc(SCc2ccc([N+](=O)[O-])cc2)[nH]c1=O (stereo unspecified)
[1]
  CC50 at 96 h: 23.5 µM
[2]
  IC50: 2.22 µM
[3]
  Ratio CC50/IC50: 11

## CC(C)Sc1nc(C(C#N)c2cccc3ccccc23)cc(=O)[nH]1 (stereo unspecified)
[1]
  CC50 at 96 h: 53.2 µM
[2]
  IC50: 0.66 µM
[3]
  Ratio CC50/IC50: 82

## C=CCSc1nc(C(=O)c2cccc3ccccc23)c(CC)c(=O)[nH]1
[1]
  CC50 at 96 h: 210 µM
[2]
  IC50: 16.9 µM
[3]
  Ratio CC50/IC50: 12

## CCc1c(C(C#N)c2cccc3ccccc23)nc(SCC(=O)c2ccc(Cl)cc2)[nH]c1=O (stereo unspecified)
[1]
  CC50 at 96 h: 117 µM
[2]
  IC50: ≥ 35.7 µM
[3]
  Ratio CC50/IC50: <=3

## CCc1c(C(=O)c2cccc3ccccc23)nc(SC(C)C)[nH]c1=O
[1]
  CC50 at 96 h: 179 µM
[2]
  IC50: 6.79 µM
[3]
  Ratio CC50/IC50: 26

## CC(C)c1c(C(=O)c2cccc3ccccc23)nc(SC2CCCC2)[nH]c1=O
[1]
  CC50 at 96 h: 24.7 µM
[2]
  IC50: 10.9 µM
[3]
  Ratio CC50/IC50: 2

## CC(C)c1c(C(C#N)c2cccc3ccccc23)nc(SC2CCCC2)[nH]c1=O (stereo unspecified)
[1]
  CC50 at 96 h: 7.32 µM
[2]
  IC50: 1.34 µM
[3]
  Ratio CC50/IC50: 5

## CCc1c(C(=O)c2ccccc2)nc(SC2CCCC2)[nH]c1=O
[1]
  CC50 at 96 h: 60.4 µM
[2]
  IC50: 4.69 µM
[3]
  Ratio CC50/IC50: 13

## CCc1c(C(C#N)c2cccc3ccccc23)nc(SC2CCCC2)[nH]c1=O (stereo unspecified)
[1]
  CC50 at 96 h: 51.9 µM
[2]
  IC50: 0.18 µM
[3]
  Ratio CC50/IC50: 293

## O=C(c1cc(=O)[nH]c(SC2CCCC2)n1)c1cccc2ccccc12
[1]
  CC50 at 96 h: 21 µM
[2]
  IC50: > 21 µM
[3]
  Ratio CC50/IC50: <1

## Cc1c(C(C#N)c2cccc3ccccc23)nc(SCC(=O)c2ccc(Cl)cc2)[nH]c1=O (stereo unspecified)
[1]
  CC50 at 96 h: 148 µM
[2]
  IC50: 4.71 µM
[3]
  Ratio CC50/IC50: 32

## CCc1c(C(=O)c2cccc3ccccc23)nc(SCc2ccccc2)[nH]c1=O
[1]
  CC50 at 96 h: > 312 µM
[2]
  IC50: > 312 µM

## COc1ccc(CSc2nc(C(C#N)c3ccccc3)c(C(C)C)c(=O)[nH]2)cc1 (stereo unspecified)
[1]
  CC50 at 96 h: 26.8 µM
[2]
  IC50: 3.53 µM
[3]
  Ratio CC50/IC50: 8

## C#CCSc1nc(C(C#N)c2cccc3ccccc23)c(CC)c(=O)[nH]1 (stereo unspecified)
[1]
  CC50 at 96 h: 48 µM
[2]
  IC50: 4.85 µM
[3]
  Ratio CC50/IC50: 10

## CCc1c(C(C#N)c2cccc3ccccc23)nc(SCc2ccc([N+](=O)[O-])cc2)[nH]c1=O (stereo unspecified)
[1]
  CC50 at 96 h: 24.5 µM
[2]
  IC50: 1.25 µM
[3]
  Ratio CC50/IC50: 20

## COc1ccc(CSc2nc(C(C#N)c3cccc4ccccc34)c(C(C)C)c(=O)[nH]2)cc1 (stereo unspecified)
[1]
  CC50 at 96 h: 2.09 µM
[2]
  IC50: > 2.09 µM
[3]
  Ratio CC50/IC50: <1

## CCSc1nc(C(=O)c2cccc3ccccc23)c(CC)c(=O)[nH]1
[1]
  CC50 at 96 h: 197 µM
[2]
  IC50: 27.8 µM
[3]
  Ratio CC50/IC50: 7

## Cc1c(C(C#N)c2ccccc2)nc(SC(C)C)[nH]c1=O (stereo unspecified)
[1]
  CC50 at 96 h: 10.8 µM
[2]
  IC50: 0.002 µM
[3]
  Ratio CC50/IC50: 4600

## CCc1c(C(=O)c2ccc3ccccc3c2)nc(SCc2ccccc2)[nH]c1=O
[1]
  CC50 at 96 h: 157 µM
[2]
  IC50: ≥ 60.8 µM
[3]
  Ratio CC50/IC50: <=3

## C=CCSc1nc(C(C#N)c2cccc3ccccc23)c(CC)c(=O)[nH]1 (stereo unspecified)
[1]
  CC50 at 96 h: > 346 µM
[2]
  IC50: 0.58 µM
[3]
  Ratio CC50/IC50: >585

## C#CCSc1nc(C(C#N)c2cccc3ccccc23)c(C)c(=O)[nH]1 (stereo unspecified)
[1]
  CC50 at 96 h: 46.1 µM
[2]
  IC50: 2.7 µM
[3]
  Ratio CC50/IC50: 17

## CCc1c(C(C#N)c2ccccc2)nc(SC(C)C)[nH]c1=O (stereo unspecified)
[1]
  CC50 at 96 h: 58 µM
[2]
  IC50: 0.64 µM
[3]
  Ratio CC50/IC50: 91

## Cc1c(C(=O)c2ccccc2)nc(SC(C)C)[nH]c1=O
[1]
  CC50 at 96 h: 263 µM
[2]
  IC50: 2.05 µM
[3]
  Ratio CC50/IC50: 128

## CCc1c(C(C#N)c2cccc3ccccc23)nc(SC(C)C)[nH]c1=O (stereo unspecified)
[4]
  Ratio CC50/IC50: >41
[5]
  IC50: 1.66 µM
[1]
  CC50 at 96 h: > 344 µM
[2]
  IC50: 0.24 µM
[3]
  Ratio CC50/IC50: >1400
[6]
  CC50: > 68.9 µM

## N#CC(c1cc(=O)[nH]c(SC2CCCC2)n1)c1cccc2ccccc12 (stereo unspecified)
[1]
  CC50 at 96 h: 22.8 µM
[2]
  IC50: > 22.8 µM
[3]
  Ratio CC50/IC50: <1

## Cc1c(C(C#N)c2cccc3ccccc23)nc(SCC(=O)c2ccccc2)[nH]c1=O (stereo unspecified)
[4]
  Ratio CC50/IC50: 70
[5]
  IC50: 0.99 µM
[1]
  CC50 at 96 h: 164 µM
[2]
  IC50: 0.09 µM
[3]
  Ratio CC50/IC50: 1500
[6]
  CC50: 69.9 µM

## COc1ccc(CSc2nc(C(C#N)c3c(Cl)cccc3Cl)c(C(C)C)c(=O)[nH]2)cc1 (stereo unspecified)
[1]
  CC50 at 96 h: 23.5 µM
[2]
  IC50: > 23.5 µM
[3]
  Ratio CC50/IC50: <1

## Cc1c(C(C#N)c2ccccc2)nc(SC2CCCC2)[nH]c1=O (stereo unspecified)
[1]
  CC50 at 96 h: 59 µM
[2]
  IC50: 6.34 µM
[3]
  Ratio CC50/IC50: 9

## Cc1c(Sc2ccccc2)n(COCCO)c(=O)[nH]c1=O [HEPT]
[3]
  Ratio CC50/IC50: 80

## Cc1ccnc2c1NC(=O)c1cccnc1N2C1CC1 [NEVIRAPINE]
[1]
  CC50 at 96 h: > 200 µM
[2]
  IC50: 0.25 µM
[3]
  Ratio CC50/IC50: >800
